The nature of series [1]: melting temperature; fluorescence melt of hairpins on a sequencing array, two-state fit, raised by 9.35 °C to match UV melts. The note with it: sodium 0.088 M. In outline:
(§1)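 Folding enthalpy and melting temperature come from bootstrapped two-state fits to Cy3 fluorescence of library hairpins carrying annealed Cy3 and quencher oligos on a sequenced MiSeq flow cell. Imaging was done in 50 mM Na-HEPES pH 8.0, 25 mM NaCl, stepping by 2.5 °C up to 60 °C, and signals were normalised to pre-quench Cy3 and to control constructs. Results of four replicates were combined by inverse variance, and fitted temperatures were raised by 9.35 °C to match UV melts.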

A short description of series [2]: folding enthalpy; higher = less favourable; fluorescence melt of hairpins on a sequencing array, two-state fit. The conditions noted are these: sodium 0.088 M. A digest of the protocol: as §1

Regarding GGCACCGAAAGGTCTGCC ((((((....)))..))), the Tm in series [1] was 48.4 °C. For the same sequence, the folding enthalpy in series [2] is -22.2 kcal/mol.
For the sequence CGTGGCGGAAACGCAACG (((.(((....))).))), the Tm in series [1] amounted to 56.8 °C. Moreover, the folding enthalpy in series [2] was -38.7 kcal/mol.
For the sequence GCCCACGAAAGTGTCGGC ((((((....)))..))), the Tm in series [1] worked out at 48.4 °C. Further, the folding enthalpy in series [2] is -19.6 kcal/mol.
With GGGCCACGAAAGTGCCCC (((.(((....))).))), the Tm in series [1] came to 59.3 °C. In addition, the folding enthalpy in series [2] is -17.3 kcal/mol.
Taken in the same sequence, the figures for GATGAGCGAAAGCTAATC (((.(((....))).))) were 46.6 °C and -24.9 kcal/mol.
As for GGGTATCGAAAGATCCC (((.(((....)))))), the Tm in series [1] was found to be 49.7 °C. Also, the folding enthalpy in series [2] is -30.6 kcal/mol.
The matching figures for GAACTAGGAAACTAGTCC (.(((((....))))).): 29.7 °C and -20.4 kcal/mol.
The matching figures for GCCAACCGAAAGGTGGGC (((.(((....))).))): 68.4 °C and -40.6 kcal/mol.
The matching figures for GATGTGACGAAAGTCATC (((..(((....)))))): 34.2 °C and -12 kcal/mol.
For the sequence GCTACGTCGAAAGACAGC (((..(((....)))))), the Tm in series [1] worked out at 36.4 °C. The folding enthalpy in series [2] is -16.2 kcal/mol.
The matching figures for GCTAACCGAAAGGTCAGC (((.(((....))).))): 49.7 °C and -29.7 kcal/mol.
With GGAGCGGGAAACCACTCC ((((.((....)).)))), the Tm in series [1] came out at 49.2 °C. Further, in series [2], the folding enthalpy was -34.7 kcal/mol.
GGGAATGGAAACATTTCC ((.((((....)))).)): the Tm in series [1] was determined as 45.1 °C. For the same sequence, the folding enthalpy in series [2] is -32 kcal/mol.
Taken in the same sequence, the figures for GGAATCGAAAGATGCTCC ((((((....)))..))) were 28.9 °C and -10.7 kcal/mol.
The matching figures for GCACCCGAAAGGGGATGC ((((((....)))..))): 50.8 °C and -19.6 kcal/mol.
Taken in the same sequence, the figures for GCTTGGGGAAACTCGAGC (((.(.(....).).))) were 36.9 °C and -31.3 kcal/mol.
In the case of GTTTATGGAAACGTAAAC (((((.(....).))))), the Tm in series [1] is 37.5 °C. Also, the folding enthalpy in series [2] was -30 kcal/mol.
The matching figures for GCCAAGGGAAACCCTAGC ((.(.((....)).).)): 28.8 °C and -17.6 kcal/mol.
Regarding GTCAACCGAAAGGTAGAC (((.(((....))).))), the Tm in series [1] turned out to be 51.5 °C. In addition, in series [2], the folding enthalpy was -31.6 kcal/mol.
Taken in the same sequence, the figures for GCGAGTGGAAACACTCAC (.(((((....))))).) were 45.7 °C and -14 kcal/mol.
The matching figures for GATCTAATAATAGATC ((((((....)))))): 35.5 °C and -22 kcal/mol.
The matching figures for GTGCACGGAAACGTGTGC (..((((....))))..): 50.2 °C and -27.7 kcal/mol.
For the sequence GACGCAGGAAACTGCATC ((.((((....)))).)), the Tm in series [1] amounted to 36.2 °C. The folding enthalpy in series [2] was -13.5 kcal/mol.
The matching figures for GATCAGCGAAAGCTAATC (((.(((....))).))): 35.9 °C and -15.7 kcal/mol.
The matching figures for GCGTTGCGAAAGCCCCGC (((..((....))..))): 48.3 °C and -18.2 kcal/mol.
For the sequence GATCAGGGAACTGATC ((((((....)))))), the Tm in series [1] came to 55.5 °C. For the same sequence, the folding enthalpy in series [2] was -33 kcal/mol.
The matching figures for GGATAAGCGAAAGCTTCC (((..(((....)))))): 35.5 °C and -12.4 kcal/mol.
The matching figures for GGATCCTCGAAAGAGTCC (((..(((....)))))): 23.6 °C and -12.3 kcal/mol.
Taken in the same sequence, the figures for GGCCTTGGAAACGAGGCC (((((.(....).))))) were 59.4 °C and -50.7 kcal/mol.
Consider GATCCGCAGCGGATC ((((((...)))))), for which the Tm in series [1] was found to be 54.8 °C. Moreover, the folding enthalpy in series [2] is -54.5 kcal/mol.
The matching figures for GATCACGGGTGTGATC ((((((....)))))): 58.8 °C and -36.9 kcal/mol.
Taken in the same sequence, the figures for GATCACGAAAGTGAATC ((((((....))).))) were 45.6 °C and -15.8 kcal/mol.
With GATCCCGGGGGGGATC ((((((....)))))), in series [1], the Tm is 62 °C. Besides, in series [2], the folding enthalpy was -33.7 kcal/mol.
The matching figures for GAGGTTGGAAACAACTTC ((.((((....)))).)): 43.4 °C and -24 kcal/mol.
Taken in the same sequence, the figures for GGAAGTGGAAACACTTCC (((((((....))))))) were 61 °C and -54 kcal/mol.
Taken in the same sequence, the figures for CGAACGGAAACGTATTCG ((((((....)))..))) were 29.1 °C and -17.7 kcal/mol.

Source of the values: the array DNA melting data of Ke et al. (doi:10.1101/2024.01.08.574731).
